From ChEMBL document CHEMBL1121388, “Analgesic narcotic antagonists. 2. 8-Alkymorphinan-6-ones” (J Med Chem, 1980)
Active and inactive are the calls of the source. No cut-off for these calls is given here.

Tests used:
Mus musculus [1] = assay: The Effective dose was measured by using mouse writhing assay after the compound administered subcutaneously at a dose of 25 umol/kg; IA means inactive at the given dose; format: functional, organism-based
Summary of the method: (§1)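 Analgesia in the mouse writhing test induced by acetic acid, with compound given subcutaneously. Salts were dissolved in distilled H₂O; free bases were dissolved by dropwise 1 N HCl and then diluted.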

Rattus norvegicus [2] = assay: The effective dose was measured by using rat tail flick assay after the compound administered intraperitoneally.; format: functional; details: ip
Mus musculus [3] = assay: The effective dose was measured by using mouse writhing assay after the compound administered subcutaneously.; format: functional; details: sc; summary of the method: as §1
Rattus norvegicus [4] = assay: The Effective dose was measured by using rat tail flick assay after the compound administered subcutaneously at a dose of 28 umol/kg; IA means inactive at the given dose; format: functional, organism-based
Summary of the method: (§2)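 Agonist activity in the rat heat-stimulus tail-flick test. Drug was given subcutaneously and rats were tested 20 min after dosing. Salts were dissolved in distilled H₂O; free bases were dissolved with dropwise 1 N HCl and then diluted. ED₅₀ or inactivity/lethality recorded at the dose indicated.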

Rattus norvegicus [5] = assay: The Effective dose was measured by using rat tail flick assay after the compound administered intraperitoneally at a dose of 30 umol/kg; IA means inactive at the given dose; format: functional, organism-based
Rattus norvegicus [6] = assay: Effective dose was measured by using rat tail flick assay after subcutaneous administration; format: functional; details: sc; summary of the method: as §2
Mus musculus [7] = assay: The Effective dose was measured by using mouse writhing assay after the compound administered subcutaneously at a dose of 24 umol/kg; IA means inactive at the given dose; format: functional, organism-based; summary of the method: as §1
Mus musculus [8] = assay: The Effective dose was measured by using mouse writhing assay 5 min after the compound administered subcutaneously; format: functional; details: sc
Rattus norvegicus [9] = organism: Rattus norvegicus; assay: Ratio of agonist to that of antagonist activity; format: functional
Mus musculus [10] = assay: The Effective dose was measured by using mouse writhing assay after the compound administered subcutaneously at a dose of 75 umol/kg; IA means inactive at the given dose; format: functional, organism-based; summary of the method: as §1
Rattus norvegicus [11] = assay: The %change in weight from day 0 to day1 after administering the compound at dose of 40 (mg/kg)/day in rat; format: functional
Summary of the method: (§3)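 Rat physical dependence liability study: drug infused at the stated mg/kg/day for 6 days, with saline-infused controls for 6 days. Body weight was recorded daily and expressed as % change from day 0 on days 1–4. Groups of 4–6 rats; values are means ±.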

Rattus norvegicus [12] = assay: The %change in weight from day 0 to day 2 after administering the compound at dose of 40 (mg/kg)/day in rat; format: functional; summary of the method: as §3
Rattus norvegicus [13] = assay: The %change in weight from day 0 to day 3 after administering the compound at dose of 40 (mg/kg)/day in rat; format: functional; summary of the method: as §3
Rattus norvegicus [14] = assay: The %change in weight from day 0 to day 4 after administering the compound at dose of 40 (mg/kg)/day in rat; format: functional; summary of the method: as §3
Rattus norvegicus [15] = assay: The Effective dose was measured by using rat tail flick assay after the compound administered intraperitoneally at a dose of 50 uM/Kg; IA means inactive at the given dose; format: functional, organism-based
Rattus norvegicus [16] = assay: The Effective dose was measured by using rat tail flick assay after the compound administered intraperitoneally at a dose of 25 umol/kg; IA means inactive at the given dose; format: functional, organism-based
Mus musculus [17] = assay: The Effective dose was measured by using mouse writhing assay after the compound administered subcutaneously at a dose 27umol/kg; IA means inactive at the given dose; format: functional, organism-based; summary of the method: as §1
Rattus norvegicus [18] = assay: The Effective dose was measured by using rat tail flick assay after the compound administered subcutaneously at a dose 27umol/kg; IA means inactive at the given dose; format: functional, organism-based; summary of the method: as §2
Mus musculus [19] = assay: The Effective dose was measured by using mouse writhing assay after the compound administered subcutaneously at a dose of 22 umol/kg; IA means inactive at the given dose; format: functional, organism-based; summary of the method: as §1
Mus musculus [20] = assay: The Effective dose was measured by using mouse writhing assay after the compound administered subcutaneously; IA means inactive; format: functional, organism-based; summary of the method: as §1
Mus musculus [21] = assay: The Effective dose was measured by using mouse writhing assay after the compound administered subcutaneously at a dose of 50 umol/kg; IA means inactive at the given dose; format: functional, organism-based; summary of the method: as §1
Rattus norvegicus [22] = assay: The Effective dose was measured by using rat tail flick assay after the compound administered intraperitoneally at a dose of 9 umol/kg; IA means inactive at the given dose; format: functional, organism-based

## C[C@@H]1CC(=O)CC23CCN(CC4CC4)C(Cc4ccc(O)cc42)[C@@H]13 (stereo partly specified)
Mus musculus [1]
  ED50: inactive
Rattus norvegicus [2]
  ED50: 0.89 µmol/kg

## CCC[C@@H]1CC(=O)CC23CCN(C)C(Cc4ccc(OC)cc42)[C@@H]13 (stereo partly specified)
Mus musculus [3]
  ED50: 55 µmol/kg
Rattus norvegicus [4]
  ED50: inactive

## COc1ccc2c(c1)C13CCN(CC4CCC4)C(C2)[C@H]1CCC(=O)C3 (stereo partly specified)
Mus musculus [3]
  ED50: 20.3 µmol/kg
Rattus norvegicus [5]
  ED50: inactive

## CC[C@@H]1CC(=O)CC23CCN(CC4CC4)C(Cc4ccc(OC)cc42)[C@@H]13 (stereo partly specified)
Mus musculus [1]
  ED50: inactive
Rattus norvegicus [2]
  ED50: 1.64 µmol/kg

## COc1ccc2c(c1)C13CCN(C)C(C2)[C@@H]1CCC(=O)C3 (stereo partly specified)
Mus musculus [3]
  ED50: 1.72 µmol/kg
Rattus norvegicus [6]
  ED50: 2.32 µmol/kg

## CCC[C@@H]1CC(=O)CC23CCN(CC4CCC4)C(Cc4ccc(OC)cc42)[C@@H]13 (stereo partly specified)
Mus musculus [7]
  ED50: inactive
Rattus norvegicus [2]
  ED50: > 24 µmol/kg

## CCC[C@@H]1CC(=O)CC23CCN(C)C(Cc4ccc(O)cc42)[C@@H]13 (stereo partly specified)
Mus musculus [3]
  ED50: 1.37 µmol/kg
Rattus norvegicus [6]
  ED50: 2.46 µmol/kg

## CC[C@H]1CC(=O)CC23CCN(CC4CCC4)C(Cc4ccc(O)cc42)[C@H]13.Cl (stereo partly specified)
Mus musculus [8]
  ED50: 0.54 µmol/kg
Rattus norvegicus [2]
  ED50: 0.82 µmol/kg
Rattus norvegicus [9]
  Ratio: 0.65

## CC[C@@H]1CC(=O)CC23CCN(CC4CCC4)C(Cc4ccc(OC)cc42)[C@@H]13 (stereo partly specified)
Mus musculus [10]
  ED50: inactive
Rattus norvegicus [2]
  ED50: > 25 µmol/kg

## CC[C@H]1CC(=O)CC23CCN(C)C(Cc4ccc(OC)cc42)[C@H]13 (stereo partly specified)
Mus musculus [3]
  ED50: 3.23 µmol/kg
Rattus norvegicus [6]
  ED50: 10.6 µmol/kg

## O=C(O)C(O)C(O)C(=O)O.Oc1ccc2c(c1)[C@@]13CCCC[C@@]1(O)[C@@H](C2)N(CC1CCC1)CC3 [BUTORPHANOL TARTRATE]
Rattus norvegicus [11]
  Change: -6.6%
Rattus norvegicus [12]
  Change: -3.1%
Rattus norvegicus [13]
  Change: 0.9%
Rattus norvegicus [14]
  Change: 2.2%

## C[C@@H]1CC(=O)CC23CCN(C)C(Cc4ccc(O)cc42)[C@@H]13 (stereo partly specified)
Mus musculus [3]
  ED50: 1.18 µmol/kg
Rattus norvegicus [6]
  ED50: 0.93 µmol/kg

## CCC[C@H]1CC(=O)CC23CCN(CC4CCC4)C(Cc4ccc(OC)cc42)[C@H]13 (stereo partly specified)
Mus musculus [3]
  ED50: 34 µmol/kg
Rattus norvegicus [15]
  ED50: inactive

## CN1CCC23CC(=O)CC[C@H]2C1Cc1ccc(O)cc13 (stereo partly specified)
Mus musculus [3]
  ED50: 0.52 µmol/kg
Rattus norvegicus [6]
  ED50: 70 µmol/kg

## C[C@@H]1CC(=O)CC23CCN(CC4CCC4)C(Cc4ccc(O)cc42)[C@@H]13 (stereo partly specified)
Mus musculus [3]
  ED50: 5.98 µmol/kg
Rattus norvegicus [2]
  ED50: 12.8 µmol/kg

## COc1ccc2c(c1)C13CCN(CC4CCC4)C(C2)[C@@H]1CCC(=O)C3 (stereo partly specified)
Mus musculus [3]
  ED50: 0.58 µmol/kg
Rattus norvegicus [16]
  ED50: inactive

## COc1ccc2c(c1)C13CCN(CC4CC4)C(C2)[C@H]1CCC(=O)C3 (stereo partly specified)
Mus musculus [3]
  ED50: > 25 µmol/kg
Rattus norvegicus [2]
  ED50: 3.6 µmol/kg

## CCC[C@H]1CC(=O)CC23CCN(C)C(Cc4ccc(O)cc42)[C@H]13 (stereo partly specified)
Mus musculus [17]
  ED50: inactive
Rattus norvegicus [18]
  ED50: inactive

## COc1ccc2c3c1O[C@H]1[C@@H](O)C=C[C@H]4[C@@H](C2)N(C)CC[C@@]341 [CODEINE]
Mus musculus [3]
  ED50: 10.3 µmol/kg
Rattus norvegicus [6]
  ED50: 75 µmol/kg

## COc1ccc2c3c1O[C@H]1C(=O)CC[C@H]4[C@@H](C2)N(C)CC[C@]314 [HYDROCODONE]
Rattus norvegicus [6]
  ED50: 5.2 µmol/kg

## CC[C@@H]1CC(=O)CC23CCN(C)C(Cc4ccc(OC)cc42)[C@@H]13 (stereo partly specified)
Mus musculus [3]
  ED50: 37 µmol/kg
Rattus norvegicus [6]
  ED50: > 28 µmol/kg

## CC[C@@H]1CC(=O)CC23CCN(CC4CC4)C(Cc4ccc(O)cc42)[C@@H]13 (stereo partly specified)
Mus musculus [1]
  ED50: inactive
Rattus norvegicus [2]
  ED50: 0.88 µmol/kg

## CCC[C@@H]1CC(=O)CC23CCN(CC4CC4)C(Cc4ccc(OC)cc42)[C@@H]13 (stereo partly specified)
Mus musculus [19]
  ED50: inactive
Rattus norvegicus [2]
  ED50: 6.4 µmol/kg

## C[C@H]1[C@H]2Cc3ccc(O)cc3[C@]1(C)CCN2CC1CC1 [CYCLAZOCINE]
Mus musculus [3]
  ED50: 0.41 µmol/kg
Rattus norvegicus [2]
  ED50: 0.81 µmol/kg
Rattus norvegicus [9]
  Ratio: 0.5

## COc1ccc2c(c1)C13CCN(CC4CC4)C(C2)[C@@H]1CCC(=O)C3.Cl (stereo partly specified)
Mus musculus [3]
  ED50: 0.66 µmol/kg
Rattus norvegicus [2]
  ED50: 14.9 µmol/kg
Rattus norvegicus [9]
  Ratio: 0.04

## C=CCN1CC[C@]23c4c5ccc(O)c4O[C@H]2C(=O)CC[C@@]3(O)[C@H]1C5 [NALOXONE]
Mus musculus [20]
  ED50: inactive

## CC[C@H]1CC(=O)CC23CCN(CC4CC4)C(Cc4ccc(O)cc42)[C@H]13 (stereo partly specified)
Mus musculus [21]
  ED50: inactive
Rattus norvegicus [2]
  ED50: 4.7 µmol/kg

## CCC[C@@H]1CC(=O)CC23CCN(CC4CC4)C(Cc4ccc(O)cc42)[C@@H]13 (stereo partly specified)
Mus musculus [7]
  ED50: inactive
Rattus norvegicus [2]
  ED50: 3.34 µmol/kg

## CCC1CCCC23CCN(CC4CCC4)C(Cc4ccc(O)cc42)[C@H]13 (stereo partly specified)
Mus musculus [3]
  ED50: > 25 µmol/kg
Rattus norvegicus [22]
  ED50: inactive
